High-throughput results: PubChem BioAssay, several laboratories
NRP1-CendR mod: modulators of CendR peptide binding to human neuropilin-1 | FAM-RPARPAR peptide binding to NRP-1, fluorescence polarization | AID 602438 | 360,000 compounds, 0.85% hits | inhibition, % at 25 µM | O14786;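 active = inhibition or corrected inhibition above about 18%, plus a signal ratio from 0.5 to 1.5, limit read from the data, passing the limit was not always enough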
Arrestin-AP2 inh: blocks beta-arrestin peptide binding to AP2 adaptin; FITC-arrestin peptide / GST-AP2 beads, flow cytometry; AP2 beta2 appendage carries R879A mutation; inhibition, % at 10 µM; 340,000 compounds, 0.31% hits;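 active = inhibition above a set limit, near 3 SD of compounds lacking own fluorescence, cut at about 54% in these data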;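 also: plate controls were DMSO wells for no effect and 5 µM unlabelled arrestin peptide for full effect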
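Material – GST-tagged AP2 beta2-adaptin appendage (R879A) on 4 µm glutathione beads · Probe or stimulus – fluorescein-tagged arrestin peptide at 50 nM final · Timing – 12 min plus 1 h, RT · Detection – bead flow cytometry, FITC channel · Read-out basis – inhibition as reduced fluorescein signal on beads, percent · Medium – PBS plus Tween 20 (0.05%) and BSA (0.1%)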
ATG4B inhibitor: ATG4B (human) cysteine protease inhibition. inhibition, % at 8.33 µM. ATG4B cleavage of LC3-PLA2, NBD-HPC fluorescence, 1 h. 340,000 compounds, 0.51% hits. Q9Y4P1. AID 504462; in the data active = inhibition above about 40%
Target sequence (Q9Y4P1 whole entry, looked up): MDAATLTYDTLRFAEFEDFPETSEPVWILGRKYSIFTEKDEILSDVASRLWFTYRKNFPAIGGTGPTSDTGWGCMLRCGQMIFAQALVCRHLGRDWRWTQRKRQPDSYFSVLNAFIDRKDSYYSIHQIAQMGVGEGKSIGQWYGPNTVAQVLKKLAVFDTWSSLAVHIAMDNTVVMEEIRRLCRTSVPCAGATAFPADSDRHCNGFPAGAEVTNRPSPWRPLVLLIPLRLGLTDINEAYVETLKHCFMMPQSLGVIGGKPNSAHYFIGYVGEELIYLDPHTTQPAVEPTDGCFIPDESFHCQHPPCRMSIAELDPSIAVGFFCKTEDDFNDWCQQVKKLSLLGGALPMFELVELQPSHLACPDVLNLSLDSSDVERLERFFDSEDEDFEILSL
Granule exo inh: blocks lytic granule exocytosis | inhibition, % at 10 µM | 360,000 compounds, 0.66% hits | TALL-104 LAMP-1 surface exposure, flow cytometry; cells stimulated with thapsigargin and PMA;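 active = inhibition above about 55%, limit read from the data; inconclusive = no clear call, values can overlap the other calls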
ABCB6 inh 2: blocks the human ABCB6 transporter; Q9NP58; K562-ABCB6 porphyrin accumulation, flow cytometry, 1 h; stronger effect = lower value; fluorescence ratio to DMSO, % at 10 µM; 360,000 compounds, 0.19% hits; AID 602162;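 active = fluorescence ratio to DMSO below 75%, the collection mean minus 3 SD; inconclusive = too few cells collected in the well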;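 also: signal is porphyrin accumulated inside mitochondria; 100% equals median channel fluorescence of DMSO control wells; lower ratio means ABCB6 inhibition with less porphyrin fluorescence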
Myeloid diff 2: promotes myeloid progenitor differentiation | AID 624256 | ER-HoxA9 myeloid progenitors, lysozyme-GFP differentiation, flow cytometry | calls only at 10 µM | 360,000 compounds, 1% hits;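 active = normalized GFP-positive differentiation at or above the plate's own cutoff, the solvent-only control mean plus 3 SD; inconclusive = no clear call, values can overlap the other calls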;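 also: cells exposed to compound for four days before flow analysis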
Numbers without * were called inactive. Compounds with a hit are over-represented: about 3.3% of the library has one in this group of screens.

How did CC(=O)c1ccc(OC(C)C(=O)NCC2(N3CCOCC3)CCCCC2)cc1 (stereo unspecified) do in these assays?
NRP1-CendR mod: -1.6; Arrestin-AP2 inh: -2.2; ATG4B inhibitor: 2.3; Granule exo inh: 5.2; ABCB6 inh 2: 101.0; Myeloid diff 2: inactive

Results for C=C1C(=O)[C@]23C[C@H]1CC[C@H]2[C@]1(C)[C@@H](O)CC[C@@](C)(C(=O)O)[C@H]1C[C@@H]3O ?
NRP1-CendR mod: 22.6; Granule exo inh: -0.5; ABCB6 inh 2: 105.0; Myeloid diff 2: active

How did Cc1cc(N/N=C/c2c(O)ccc3ccccc23)nc(-c2ccccc2O)n1 do in these assays?
NRP1-CendR mod: 9.8; Arrestin-AP2 inh: 32.8; ATG4B inhibitor: 23.9; Granule exo inh: 96.2*; ABCB6 inh 2: 91.0; Myeloid diff 2: inactive

What do the screens show for `CCSC1(SCC)N=C(N)C2(C#N)C(c3ccc(F)cc3)C12C#N` (stereo unspecified)?
NRP1-CendR mod: 12.1; Arrestin-AP2 inh: -12.3; ATG4B inhibitor: -7.1; Granule exo inh: 68.6*; ABCB6 inh 2: 89.0; Myeloid diff 2: inactive

Results for CC1CCC(C(C)C)C(OC(=O)C[n+]2cc(-c3ccc(Cl)cc3)n3c2CCC3)C1 (stereo unspecified) ?
NRP1-CendR mod: 2.1; Arrestin-AP2 inh: -9.7; ATG4B inhibitor: 9.6; Granule exo inh: 64.2*; ABCB6 inh 2: 93.0; Myeloid diff 2: inactive

How did O=C(COC(=O)CNC(=O)c1ccc(Cl)c([N+](=O)[O-])c1)NC(=O)CN1CCCC1=O do in these assays?
NRP1-CendR mod: -4.7; Arrestin-AP2 inh: 1.9; ATG4B inhibitor: -12.8; Granule exo inh: 0.4; ABCB6 inh 2: 98.0; Myeloid diff 2: inactive

Results for COc1ccc(/C=C2\CC/C(=C\c3ccc(OC)c(OC)c3)C2=O)cc1OC ?
NRP1-CendR mod: 5.4; Arrestin-AP2 inh: -0.3; ATG4B inhibitor: 11.5; Granule exo inh: 0.6; ABCB6 inh 2: 92.0; Myeloid diff 2: inactive

Results for O=C(NCc1ccc(F)cc1)C1CCN(S(=O)(=O)c2ccc(Br)s2)CC1 ?
NRP1-CendR mod: 30.0*; Arrestin-AP2 inh: -3.0; ATG4B inhibitor: 20.4; Granule exo inh: 28.4; ABCB6 inh 2: 93.0; Myeloid diff 2: inactive

What do the screens show for `COCc1cc(C)nc(SCC(=O)Nc2ccccc2N2CCOCC2)c1C#N`?
NRP1-CendR mod: -6.7; Arrestin-AP2 inh: 7.1; ATG4B inhibitor: 3.0; Granule exo inh: -13.1; ABCB6 inh 2: 96.0; Myeloid diff 2: inactive

How did NS(=O)(=O)c1cccc(NC(=O)COC(=O)c2ccccc2C(=O)c2ccccc2)c1 do in these assays?
NRP1-CendR mod: 3.4; Arrestin-AP2 inh: 6.5; ATG4B inhibitor: -26.7; Granule exo inh: 0.5; ABCB6 inh 2: 83.0; Myeloid diff 2: inactive

Results for C[C@H](CO)N1C[C@H](C)[C@@H](CN(C)C(=O)Nc2ccc3c(c2)OCO3)Oc2c(NS(=O)(=O)c3ccc(F)cc3)cccc2C1=O ?
NRP1-CendR mod: 31.0*; Arrestin-AP2 inh: 4.7; ATG4B inhibitor: -4.3; Granule exo inh: -2.2; ABCB6 inh 2: 102.0; Myeloid diff 2: inactive

How did COC(=O)/C=C1\C(=O)N(c2nc3ccccc3s2)C(=S)N1c1ccc(F)cc1 do in these assays?
NRP1-CendR mod: 27.2*; Arrestin-AP2 inh: 5.6; ATG4B inhibitor: -4.4; Granule exo inh: 1.0; ABCB6 inh 2: 99.0; Myeloid diff 2: inactive

Results for COc1ccc(-c2c(C#N)c(SCC(=O)c3cc4ccccc4oc3=O)nc(C)c2C(=O)Nc2ccccc2)cc1 ?
NRP1-CendR mod: -15.8; Arrestin-AP2 inh: -6.7; ATG4B inhibitor: 4.3; Granule exo inh: -1.0; ABCB6 inh 2: 95.0; Myeloid diff 2: inconclusive

How did O=C(CSc1cccc2cccnc12)N/N=C/c1ccc(F)cc1 do in these assays?
NRP1-CendR mod: 36.5*; Arrestin-AP2 inh: 6.5; ATG4B inhibitor: -13.4; Granule exo inh: -3.7; ABCB6 inh 2: 101.0; Myeloid diff 2: inactive

Results for COc1cccc2cc(-c3nc(-c4cccs4)cs3)c(=O)oc12 ?
NRP1-CendR mod: 47.1*; Arrestin-AP2 inh: 99.4*; ATG4B inhibitor: -4.3; Granule exo inh: 17.7; ABCB6 inh 2: 100.0; Myeloid diff 2: inactive

What do the screens show for `N#CC(C#N)=c1ccc2c(c1)NC1(CCCCC1)N=2`?
NRP1-CendR mod: 6.2; Arrestin-AP2 inh: -1.2; ATG4B inhibitor: -2.7; Granule exo inh: -0.1; ABCB6 inh 2: 115.0; Myeloid diff 2: active

How did O=C(O)c1cccc(N/N=C(\N=Nc2ccccc2)c2ccccc2)c1 do in these assays?
NRP1-CendR mod: 11.9; Arrestin-AP2 inh: 4.8; ATG4B inhibitor: 21.7; Granule exo inh: 29.0; ABCB6 inh 2: 113.0; Myeloid diff 2: inactive

Results for CC(C)C(NC(=O)c1ccc(C(C)(C)C)cc1)C(=O)NCC(c1ccccc1)N(C)C (stereo unspecified) ?
NRP1-CendR mod: -8.9; Arrestin-AP2 inh: 4.2; ATG4B inhibitor: -2.8; Granule exo inh: 4.7; ABCB6 inh 2: 91.0; Myeloid diff 2: inactive

Results for COc1ccc(C)cc1NC(=O)c1nn(C)cc1Br ?
NRP1-CendR mod: 2.7; Arrestin-AP2 inh: -14.2; ATG4B inhibitor: 2.4; Granule exo inh: 1.7; ABCB6 inh 2: 100.0; Myeloid diff 2: inactive

How did Cn1c(-c2ccc3c(c2)OCO3)cnc1NCc1ccccc1 do in these assays?
NRP1-CendR mod: -0.1; Arrestin-AP2 inh: 5.2; ATG4B inhibitor: 3.8; Granule exo inh: -0.4; ABCB6 inh 2: 101.0; Myeloid diff 2: inactive

Results for CCOc1ccc(S(=O)(=O)NCc2ccc3c(c2)OCO3)cc1C(=O)O ?
NRP1-CendR mod: -5.5; Arrestin-AP2 inh: 0.5; ATG4B inhibitor: -6.4; Granule exo inh: 2.2; ABCB6 inh 2: 97.0; Myeloid diff 2: inactive

How did CCC(=O)N(Cc1cc2ccc(C)cc2[nH]c1=O)c1ccccc1OC do in these assays?
NRP1-CendR mod: -0.2; Arrestin-AP2 inh: 14.5; ATG4B inhibitor: -2.5; Granule exo inh: 0.2; ABCB6 inh 2: 98.0; Myeloid diff 2: inactive

Results for CC(C)(C)OC(=O)C[C@@H]1C/C=C\C[C@@H](CC(=O)N(CCO)Cc2ccccc2)C(=O)NC[C@H](c2ccccc2)OC1=O ?
NRP1-CendR mod: -6.2; ATG4B inhibitor: -0.1; Granule exo inh: 76.0*; ABCB6 inh 2: 91.0; Myeloid diff 2: inconclusive

Results for COc1ccc(-c2cc(=O)oc3cc(OCC(=O)NCC4CCC(C(=O)O)CC4)ccc23)cc1 (stereo unspecified) ?
NRP1-CendR mod: -9.1; Arrestin-AP2 inh: 3.4; ATG4B inhibitor: -1.8; Granule exo inh: -3.4; ABCB6 inh 2: 97.0; Myeloid diff 2: inactive

Results for Cc1cc(C(=O)N[C@@H](c2ccccc2)[C@]2(C)C[C@H]2[C@@H](C)C(=O)Nc2ccc3ccccc3c2)no1 ?
NRP1-CendR mod: 21.7*; Arrestin-AP2 inh: -3.7; ATG4B inhibitor: -1.2; Granule exo inh: -5.9; ABCB6 inh 2: 103.0; Myeloid diff 2: inactive

What do the screens show for `CCN1C/C(=C/c2ccc(OC)c(O)c2)C(=O)/C(=C/c2ccc(OC)c(O)c2)C1`?
NRP1-CendR mod: -4.8; Arrestin-AP2 inh: 28.4; ATG4B inhibitor: -8.7; Granule exo inh: 0.0; ABCB6 inh 2: 99.0; Myeloid diff 2: inactive

How did CC(C)NC(=O)N(C)C[C@H]1Oc2ccc(NC(=O)CCN3CCOCC3)cc2C(=O)N([C@H](C)CO)C[C@@H]1C do in these assays?
NRP1-CendR mod: 7.6; Arrestin-AP2 inh: -9.9; Granule exo inh: -1.3; ABCB6 inh 2: 100.0; Myeloid diff 2: inactive

Results for CCN(CC)S(=O)(=O)c1ccc(/C=C/C(=O)O)cc1 ?
NRP1-CendR mod: 32.6*; Arrestin-AP2 inh: -5.0; ATG4B inhibitor: 5.4; Granule exo inh: 4.2; ABCB6 inh 2: 95.0; Myeloid diff 2: inactive
